Bioassay records (PubChem)
WT yeast gro inh = growth inhibition of WT yeast, mitochondrial fusion screen; mitochondrial fusion phenotypic screen, WT strain; inhibition, % at 10 µM; 190,000 tested, 2.1% active; AID 1362; in the data active means inhibition above about 58%; tested in S. cerevisiae
TbMetRS inhib = Trypanosoma brucei MetRS inhibition | AID 624268 | inhibition, % at 11.9 µM | purified T. brucei MetRS, ATP depletion, Kinase-Glo luminescence | 360,000 tested, 0.4% active;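 active means inhibition above a per-plate cutoff of the control wells' mean inhibition plus 3 SD, cut at about 5.5% in these data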;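 further: 0% = DMSO wells median and 100% = median of wells with control inhibitor compound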
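assay system = parasite MetRS enzyme | timing = 15 min preincubation, 2 h reaction, all 25 °C | evaluation = percent inhibition relative to median high and low control wells | medium = HEPES buffer containing pyrophosphatase, BSA, spermine, DTT | compound = single dose, 11.9 µM final nominal, 0.9% final DMSO | detection = Kinase-Glo luminescence, ATP depletion format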
MPTP block = blocks calcium-induced mitochondrial swelling | inhibition, % at 10 µM | AID 602449 | isolated mouse mitochondria, Ca2+ swelling absorbance, 30 min | 360,000 tested, 1.4% active;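 active means inhibition of 50% or more, scaled per plate between neutral and stimulator controls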;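 further: 0% = DMSO wells given calcium and 100% = 1 mM EGTA wells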
CHOP inh = inhibitors of CHOP induction in ER stress response; CHO-K1 CHOP-promoter luciferase, tunicamycin-induced, 15-18 h; inhibition, % at 10 µM; 220,000 tested, 3.8% active;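 active means compounds that reduced the stress-induced luciferase reporter signal by more than about 70% of percent inhibition, limit read from the data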;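 further: 0% = tunicamycin plus vehicle and 100% = wells without tunicamycin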
EBV gp42 inh = EBV gp42 inhibition; Fluorescence polarization binding assay, mP read-out; inhibition, % (tested at 21.74 µM); 220,000 tested, 0.42% active; in the data active means inhibition above about 50%
Target sequence (Q1HVG2 whole entry, looked up): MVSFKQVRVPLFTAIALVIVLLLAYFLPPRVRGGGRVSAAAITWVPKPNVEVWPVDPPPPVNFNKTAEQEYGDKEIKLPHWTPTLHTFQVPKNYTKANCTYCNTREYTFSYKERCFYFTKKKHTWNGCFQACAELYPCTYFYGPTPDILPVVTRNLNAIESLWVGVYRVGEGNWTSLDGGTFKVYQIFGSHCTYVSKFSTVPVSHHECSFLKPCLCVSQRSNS
NR3A LBD binder = modulators (binders) of human NR3A ligand-binding domain. NR3A LBD differential scanning fluorimetry, Tm shift; 0% = protein alone, 100% = glycine-bound protein. Tm shift relative to glycine control, % at 25 µM. 340,000 tested, 2.5% active;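 active means melting temperature shift of at least 10% of the positive control shift, at one fixed dose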
Numbers without * were called inactive; nt = no result given. Rows were chosen to be rich in hits. Some 6.4% of all compounds tested hit in one or more screens of this group.

SMILES	WT yeast gro inh	TbMetRS inhib	MPTP block	CHOP inh	EBV gp42 inh	NR3A LBD binder
O=C(O)CCCc1ccc2ccc3cccc4ccc1c2c34	nt	-1	0	nt	nt	1
CC1CCCCN1C(=O)CSc1ccc(-c2ccc(F)cc2)nn1 (configuration not stated)	10	0	-1	-10	-23	0
CC(=O)NC1=C(N(C)C2CCS(=O)(=O)C2)C(=O)c2ccccc2C1=O (configuration not stated)	12	0	3	75*	-6	-9
COc1ccc(O[C@H]2C=C[C@@H](c3ccccc3)O[C@@H]2COC(=O)CC/C(C)=N/O[C@@H](C)CN2CCCCc3nc(C)c(C)cc32)cc1	67*	nt	nt	14	-16	nt
Cc1ccc(CNC(=O)C2(NC(=O)Nc3ccc(C)cc3)CCCCC2)cc1	-5	0	18	79*	-12	-5
CCn1cc2nc(SCC(=O)Nc3ccc(OC)cc3OC)n(Cc3ccc(OC)cc3)c(=O)c2n1	nt	0	0	nt	nt	-2
C=CCN1C(=O)C(CC(=O)Nc2ccc(OCCC)cc2)N(CCCN2CCN(Cc3ccccc3)CC2)C1=S (configuration not stated)	58	-1	14	94*	3	-2
COc1cccc(COc2ccc3c(C)cc(=O)oc3c2)c1	nt	-1	0	nt	nt	0
Cc1cc(C)cc(OCC(=O)Nc2ccc3c(c2)C(=O)c2ccccc2C3=O)c1	-5	-1	5	-5	-34	14*
C=CCN1C(=O)S/C(=C/c2ccsc2)C1=O	-10	0	1	-5	-6	2
N#CC12CCCCC1CC1CCCCC1(C#N)N2Cc1ccccn1 (configuration not stated)	-20	-1	-5	-6	2	10*
Cc1nn2cnnc2c(C)c1Cc1ccc(Cl)cc1	nt	-1	-2	nt	nt	1
O=[N+]([O-])c1cnc(Sc2ccncn2)c([N+](=O)[O-])c1	nt	0	5	nt	nt	nt
Cc1cccc(C)c1NC(=O)CN(C)CC(=O)N(C)CC(=O)Nc1ccccc1Br	nt	0	-1	nt	nt	1
Cc1ccc(/C=C2/SC(=S)N(CCCC(=O)Nc3ccc(O)cc3)C2=O)cc1	7	1	1	94*	-1	7
Cc1cccc(-n2cc(CN3CCN(Cc4nccn4C)CC3)c(-c3cccc(F)c3)n2)c1	86*	-1	-1	-29	3	-3
O=C(N/N=C/c1ccncc1)c1sc2ccccc2c1Cl	nt	0	1	nt	nt	13*
O=C1/C(=C/c2cccc([N+](=O)[O-])c2)CCc2ccccc21	55	0	-2	16	11	11*
CC1CCCCN1S(=O)(=O)c1ccc(C(=O)Nc2nnc(-c3ccco3)o2)cc1 (configuration not stated)	nt	1	-2	nt	nt	-6
O=C(/C=C/c1ccc(OC(F)F)cc1)Nc1cccc(S(=O)(=O)N2CCOCC2)c1	nt	0	0	nt	nt	20*
O=S(=O)(NCc1ccccc1)NCc1ccccc1	-14	0	2	73*	-15	-1
O=C(CSc1ccc2nnc(-c3ccc(Cl)cc3)n2n1)N1CCc2ccccc21	-4	-1	-2	79*	-25	0
Cc1ccc(Sc2cnn(-c3ccccc3)c(=O)c2Cl)cc1	76*	0	-6	64	-14	-1
O=C(NCc1ccccn1)Nc1ccc(F)c(Cl)c1	nt	0	0	nt	nt	-13
CC(=O)N(CCc1cccc(C)c1)Cc1cc2ccc(C)cc2[nH]c1=O	nt	0	0	nt	nt	-10
SMILES	WT yeast gro inh	TbMetRS inhib	MPTP block	CHOP inh	EBV gp42 inh	NR3A LBD binder
COc1ccc(NC(=O)c2cc(-c3ccccn3)nc3ccccc23)c(OC)c1	nt	0	0	nt	nt	1
COc1ccc(Cl)cc1-c1nc(-c2ccc(NC(=O)c3ccncc3)cc2)no1	nt	0	-2	nt	nt	26*
Cc1ccc(S(=O)(=O)CCC(=O)OCC(=O)N2CCN(c3ccccc3)CC2)cc1	nt	0	0	nt	nt	-1
COc1ccc(C2c3sc(=O)[nH]c3SC3C4CCC(C4)C23)cc1 (configuration not stated)	65*	1	-2	88*	-8	-2
Cc1ccc(NC(=O)CC2Nc3ccccc3NC2=O)cc1Cl (configuration not stated)	nt	-1	3	nt	nt	10*
CCOc1ccc(NC(=O)CCc2c(C)nn(-c3ccc(N4CCCCC4)nn3)c2C)cc1	nt	-1	0	nt	nt	14*
O=C(NC1CCCCC1)C(c1cccnc1)N(C(=O)CCl)c1ccc(F)cc1 (configuration not stated)	1	-1	2	88*	-9	2
COc1ccc(/C=C/C(=O)NCc2ccc(F)cc2)cc1S(=O)(=O)N1CCOCC1	nt	0	2	-45	-18	0
O=C(NC(CO)(CO)CO)c1coc(=O)c(Br)c1	27	-1	-2	-36	4	2
